Assays:
Influenza A virus [1] = experiment: Antiviral activity against sInfluenza A virus (A/California/04/2009(H1N1)) infected in MDCK cells from Mill Hill assessed as log reduction in viral titer at 42.7 uM after 24 hrs by immunofluorescent assay; assay type: functional
Outline: (§1)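 MDCK cells (ATCC or Mill Hill) infected with 2009 pandemic H1N1 at MOI ~0.01, 1 h adsorption at 4°C, washed. DMEM with 2 μg/ml TPCK-trypsin plus drug for 24 h at 37°C. Supernatants titrated on MDCK cells by focus formation: methanol/acetic acid fixation, anti-nucleoprotein MAbs, FITC secondary, foci counted. Titre as log10 FFU per 100 μl; detection limit <10 FFU; quadruplicate wells.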

Influenza A virus [2] = experiment: Antiviral activity against Influenza A virus (A/Mexico/4604/2009(H1N1)) infected in MDCK cells from Mill Hill assessed as log reduction in viral titer at 42.7 uM after 24 hrs by immunofluorescent assay; assay type: functional
Outline: (§2)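 Yield reduction in MDCK-ATCC or MDCK-Mill Hill cells infected at MOI ∼0.01. Adsorption 1 h at 4°C, washed, then DMEM with 2 μg/ml TPCK-trypsin and drug. At 24 h, supernatants were titrated by immunofluorescent focus assay on MDCK cells with anti-NP monoclonals and FITC secondary. Titres as log10 FFU per 100 μl; detection limit <10 FFU. Quadruplicate, mean ± SD.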

Influenza A virus [3] = experiment: Antiviral activity against sInfluenza A virus (A/Washington/29/2009(H1N1)) infected in MDCK cells from Mill Hill assessed as log reduction in viral titer at 42.7 uM after 24 hrs by immunofluorescent assay; assay type: functional, Influenza A virus (A/Washington/29/2009(H1N1)); outline: as §1
Influenza A virus [4] = experiment: Antiviral activity against Influenza A virus (A/Illinois/10/2009(H1N1)) infected in MDCK cells from Mill Hill assessed as log reduction in viral titer at 42.7 uM after 24 hrs by immunofluorescent assay; assay type: functional; outline: as §2
Influenza A virus [5] = experiment: Antiviral activity against sInfluenza A virus (A/California/04/2009(H1N1)) infected in MDCK cells from ATCC assessed as log reduction in viral titer at 128 uM after 24 hrs by immunofluorescent assay; assay type: functional; outline: as §1
Influenza A virus [6] = experiment: Antiviral activity against Influenza A virus (A/Mexico/4604/2009(H1N1)) infected in MDCK cells from ATCC assessed as log reduction in viral titer at 128 uM after 24 hrs by immunofluorescent assay; assay type: functional; outline: as §2
Influenza A virus [7] = experiment: Antiviral activity against sInfluenza A virus (A/Washington/29/2009(H1N1)) infected in MDCK cells from ATCC assessed as log reduction in viral titer at 128 uM after 24 hrs by immunofluorescent assay; assay type: functional, Influenza A virus (A/Washington/29/2009(H1N1)); outline: as §1
Influenza A virus [8] = experiment: Antiviral activity against Influenza A virus (A/Illinois/10/2009(H1N1)) infected in MDCK cells from ATCC assessed as log reduction in viral titer at 128 uM after 24 hrs by immunofluorescent assay; assay type: functional; outline: as §2
Influenza A virus [9] = experiment: Antiviral activity against Influenza A virus (A/California/04/2009(H1N1)) infected in MDCK cells from Mill Hill assessed as log reduction in viral titer at 128 uM after 24 hrs by immunofluorescent assay; assay type: functional; outline: as §2
Influenza A virus [10] = experiment: Antiviral activity against Influenza A virus (A/Mexico/4604/2009(H1N1)) infected in MDCK cells from Mill Hill assessed as log reduction in viral titer at 128 uM after 24 hrs by immunofluorescent assay; assay type: functional; outline: as §2
Influenza A virus [11] = experiment: Antiviral activity against Influenza A virus (A/Washington/29/2009(H1N1)) infected in MDCK cells from Mill Hill assessed as log reduction in viral titer at 128 uM after 24 hrs by immunofluorescent assay; assay type: functional; outline: as §2
Influenza A virus [12] = experiment: Antiviral activity against Influenza A virus (A/Illinois/10/2009(H1N1)) infected in MDCK cells from Mill Hill assessed as log reduction in viral titer at 128 uM after 24 hrs by immunofluorescent assay; assay type: functional; outline: as §2
Influenza A virus [13] = experiment: Antiviral activity against Influenza A virus (A/California/04/2009(H1N1)) infected in MDCK cells from ATCC assessed as inhibition of viral replication after 3 days by microscopic analysis using crystal violet stain; assay type: functional
Outline: (§3)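 Confluent MDCK-ATCC monolayers infected with virus diluted to give 15–45 plaques/well. Adsorption 1 h at 37°C without drug, then washed. Overlaid with 0.8% agarose in MEM containing drug plus TPCK-trypsin: 3 μg/ml for seasonal viruses, 2 μg/ml for 2009 A(H1N1). Incubated 3 days at 37°C, 5% CO2. Ethanol-fixed, crystal violet-stained, plaques counted. EC50 by curve fit; duplicates on three occasions, mean ± SD.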

Influenza A virus [14] = experiment: Antiviral activity against Influenza A virus (A/Mexico/4604/2009(H1N1)) infected in MDCK cells from ATCC assessed as inhibition of viral replication after 3 days by microscopic analysis using crystal violet stain; assay type: functional; outline: as §3
Influenza A virus [15] = experiment: Antiviral activity against Influenza A virus (A/California/04/2009(H1N1)) infected in MDCK cells from Mill Hill assessed as inhibition of viral replication after 3 days by microscopic analysis using crystal violet stain; assay type: functional
Influenza A virus [16] = experiment: Antiviral activity against Influenza A virus (A/Mexico/4604/2009(H1N1)) infected in MDCK cells from Mill Hill assessed as inhibition of viral replication after 3 days by microscopic analysis using crystal violet stain; assay type: functional
Influenza A virus [17] = experiment: Antiviral activity against adamantane-, oseltamivir-, zanamivir-susceptible Influenza A virus (A/Georgia/17/2006(H1N1)) infected in MDCK cells assessed as inhibition of viral replication after 3 days by microscopic analysis using crystal violet stain; assay type: functional, organism-based; details: 72 h; outline: as §3
Influenza A virus [18] = experiment: microbe, parasite or virus in culture; details: MDCK, 72 h
Influenza A virus [19] = experiment: microbe, parasite or virus in culture; details: MDCK, 72 h; remark: listed apart in the source
Influenza A virus [20] = experiment: microbe, parasite or virus in culture; details: (A/duck/Vietnam/NCVD93/2007 clade 2.3.4 (H5N1)), MDCK, 72 h
Influenza A virus [21] = experiment: microbe, parasite or virus in culture; details: (A/turkey/VA/4529/2002 (H7N2)), MDCK, 72 h
Influenza A virus [22] = experiment: microbe, parasite or virus in culture; details: MDCK, 72 h; remark: listed apart in the source
Influenza A virus [23] = experiment: microbe, parasite or virus in culture; details: (A/Ecuador/5179/2008(H1N1)), MDCK, 72 h
Influenza A virus [24] = experiment: microbe, parasite or virus in culture; details: (A/Brazil/1067/2008(H1N1)), MDCK, 72 h
Influenza A virus [25] = experiment: microbe, parasite or virus in culture; details: (A/Swine/South Dakota/03/2008(H1N1)), MDCK, 72 h

NC(=O)c1nc(F)cnc1O [FAVIPIRAVIR]
log10FFU (Influenza A virus [1]): <1 | log10FFU (Influenza A virus [2]): 2.1 | log10FFU (Influenza A virus [3]): 1.5 | log10FFU (Influenza A virus [4]): 1.7 | log10FFU (Influenza A virus [5]): <1 | log10FFU (Influenza A virus [6]): <1 | log10FFU (Influenza A virus [7]): 1 | log10FFU (Influenza A virus [8]): <1 | log10FFU (Influenza A virus [9]): <1 | log10FFU (Influenza A virus [10]): <1 | log10FFU (Influenza A virus [11]): <1 | log10FFU (Influenza A virus [12]): <1 | log10FFU (Influenza A virus [13]): 0.48 | log10FFU (Influenza A virus [14]): 0.35 | log10FFU (Influenza A virus [15]): 3.75 | log10FFU (Influenza A virus [16]): 36.16 | EC50 (Influenza A virus [17]): 1460 nM | EC50 (Influenza A virus [18]): 380 nM | EC50 (Influenza A virus [19]): 960 nM | EC50 (Influenza A virus [20]): 1590 nM | EC50 (Influenza A virus [21]): 1530 nM | EC50 (Influenza A virus [22]): 3630 nM | EC50 (Influenza A virus [23]): 2480 nM | EC50 (Influenza A virus [24]): 1850 nM | EC50 (Influenza A virus [25]): 830 nM

— ChEMBL document CHEMBL1671691 (Antimicrob Agents Chemother, 2010)
